Measured values published in paper PMC3594138 (Bioorganic & medicinal chemistry letters, 2013).
Like-named read-outs stand apart in the source and are kept apart here.

What was measured:
isolated rat heart = conditions: uptake-2 blocked pharmacologically; cited from earlier work
[1] = rats, t = 30 min, n = 5, mean ± SD; cited from earlier work
[2] = Biodistribution studies in rats; format: in vivo, rat; conditions: t = 30 min after intravenous injection, n = 5, mean ± SD
In short: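 Rats received the fluorine-18 labelled test compound by intravenous injection. Tissue radioactivity was determined 30 min later and expressed as % injected dose/g, with n = 5 each.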

[3] = MicroPET imaging study in rhesus macaque; format: in vivo, rhesus macaque monkey; conditions: PET

Molecule	Major Clearance T1/2 (isolated rat heart) [h]	Neuronal uptake rate Kup (isolated rat heart) [ml/min/g wet]	Tissue concentration, adrenal medulla [1] [% injected dose/g]	Tissue concentration, blood [1] [% injected dose/g]	Tissue concentration, liver [1] [% injected dose/g]	Tissue concentration, lung [1] [% injected dose/g]	Tissue concentration, spleen [1] [% injected dose/g]	other results
N=C(N)NCc1ccc([18F])cc1 [[^18F]PFBG, p-[^18F]fluorobenzylguanidine]	0.53 ± 0.06							
N=C(N)NCc1cccc([123I])c1 [[^123I]MIBG, [^123I]-m-iodobenzylguanidine]	3.5 ± 1.8							
N=[11C](N)NCCc1ccc(F)c(O)c1 [[^11C]4F-MHPG, [^11C]4-fluoro-m-hydroxyphenethylguanidine]	> 73	0.72	0.56 ± 0.21	0.08 ± 0.01	1.22 ± 0.18	0.56 ± 0.15	0.52 ± 0.10	Tissue concentration, left ventricle [1]: 1.77 ± 0.27 % injected dose/g
[^11C]-(−)-m-hydroxyephedrine [[^11C]HED]		2.7 ± 0.4						
NC(N)=NCc1cccc([125I])c1 [[^125I]MIBG]			1.53 ± 0.08	0.10 ± 0.01	1.19 ± 0.06	2.31 ± 0.19	0.85 ± 0.06	
N=C(N)NCCc1ccc([18F])c(O)c1 [[^18F]4F-MHPG, [^18F]4-fluoro-m-hydroxyphenethylguanidine]								Tissue concentration, adrenal medulla [2]: 0.54 ± 0.08 % injected dose/g; Tissue concentration, blood [2]: 0.07 ± 0.01 % injected dose/g; Tissue concentration, left ventricle [2]: 1.45 ± 0.13 % injected dose/g; Tissue concentration, liver [2]: 1.14 ± 0.16 % injected dose/g; Tissue concentration, lung [2]: 0.43 ± 0.08 % injected dose/g; Tissue concentration, spleen [2]: 0.56 ± 0.10 % injected dose/g; Retention of the tracer in the lungs [3]: essentially no retention; Uptake in the liver relative to cardiac uptake [3]: a little lower than the cardiac uptake; Activity in the vertebrae of the spine (in vivo defluorination) ([3]; sagittal images): little or no activity
